Article PMC9302689 (British Journal of Clinical Pharmacology, 2022)

Experiments:
[1] = test system: healthy male subjects; experiment: Treatment emergent adverse events; type: in vivo, human; conditions: for Incidence of TEAE: Dizziness / Incidence of TEAE: Dizziness postural / Incidence of TEAE: Fatigue / Incidence of TEAE: Headache / Incidence of TEAE: Nausea / Incidence of TEAE: Oropharyngeal pain / Incidence of TEAE: Presyncope / Incidence of TEAE: Pruritus / Incidence of TEAE: Somnolence / Incidence of TEAE: Vomiting: n = 8
[2] = test system: healthy male subjects; experiment: VAS Bond and Lader; type: in vivo, human; conditions: 12-hour post-dose period
Outline: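 Subjects marked 16 horizontal 100 mm visual analogue scales twice pre-dose and at 0.5–10 h after a single dose or placebo. Three factors were derived: alertness from 9 scores, mood from 5 and calmness from 2. Change from baseline over 12 h was analysed by MMRM against pooled placebo, with baseline as covariate.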

[3] = molecular target: μ receptor (Homo sapiens, UniProt P35372); experiment: In vitro binding affinity, μ receptor
[4] = test system: dopamine release induced by infusion of NMDA in the striatum; experiment: NMDA-induced dopamine release in the striatum; type: in vivo; conditions: rats, oral dose of 10 mg/kg
[5] = test system: healthy male subjects; experiment: NeuroCart body sway; type: in vivo, human; conditions: 12-hour post-dose period
Outline: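 Single-dose, placebo-controlled study in fasted healthy men, tested twice pre-dose and at 0.5–10 h post-dose. Anteroposterior sway was recorded with eyes closed using a Wright-type ataxiameter. Movements over 2 min were integrated and expressed in mm. Values were ln-transformed, and change from baseline over 12 h was analysed by MMRM against pooled placebo, baseline as covariate, then back-transformed.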

[6] = molecular target: sigma non‐opioid intracellular receptor 1 (Homo sapiens, UniProt Q99720); experiment: In vitro binding affinity, sigma non-opioid intracellular receptor 1
Sequence of sigma non‐opioid intracellular receptor 1 (Q99720 whole entry, species assumed): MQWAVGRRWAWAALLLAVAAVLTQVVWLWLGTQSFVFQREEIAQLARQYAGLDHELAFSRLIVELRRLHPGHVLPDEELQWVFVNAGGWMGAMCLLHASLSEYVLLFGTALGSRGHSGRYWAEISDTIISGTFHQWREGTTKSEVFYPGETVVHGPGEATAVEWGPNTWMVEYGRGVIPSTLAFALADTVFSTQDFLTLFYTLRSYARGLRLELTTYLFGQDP

Sequence of μ receptor (P35372 whole entry, the tested form may be a part): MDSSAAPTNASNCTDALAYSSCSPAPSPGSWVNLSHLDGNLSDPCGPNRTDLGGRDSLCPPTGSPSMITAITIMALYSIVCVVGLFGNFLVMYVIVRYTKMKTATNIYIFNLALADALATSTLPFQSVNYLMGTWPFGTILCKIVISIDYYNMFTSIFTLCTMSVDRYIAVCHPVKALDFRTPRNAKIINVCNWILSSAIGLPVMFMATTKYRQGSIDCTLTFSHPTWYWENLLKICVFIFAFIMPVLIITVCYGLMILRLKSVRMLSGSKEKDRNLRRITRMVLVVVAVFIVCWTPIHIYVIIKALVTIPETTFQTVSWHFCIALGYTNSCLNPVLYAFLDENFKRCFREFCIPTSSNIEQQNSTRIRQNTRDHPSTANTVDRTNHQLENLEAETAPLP

CN1CCC23CCCCC2C1Cc1ccc(C(N)=O)cc13 (stereo not drawn) [ALKS 7119, (9α, 13α)‐17‐methylmorphinan‐3‐carboxamide]
Incidence of TEAE: Dizziness ([1]; 3 mg single oral dose): 0 | Incidence of TEAE: Dizziness postural ([1]; 3 mg single oral dose): 0 | Incidence of TEAE: Fatigue ([1]; 3 mg single oral dose): 3 | Incidence of TEAE: Headache ([1]; 3 mg single oral dose): 0 | Incidence of TEAE: Nausea ([1]; 3 mg single oral dose): 0 | Incidence of TEAE: Oropharyngeal pain ([1]; 3 mg single oral dose): 0 | Incidence of TEAE: Presyncope ([1]; 3 mg single oral dose): 0 | Incidence of TEAE: Pruritus ([1]; 3 mg single oral dose): 0 | Incidence of TEAE: Somnolence ([1]; 3 mg single oral dose): 0 | Incidence of TEAE: Vomiting ([1]; 3 mg single oral dose): 0 | Incidence of TEAE: Dizziness ([1]; 10 mg single oral dose): 0 | Incidence of TEAE: Dizziness postural ([1]; 10 mg single oral dose): 0 | Incidence of TEAE: Fatigue ([1]; 10 mg single oral dose): 1 | Incidence of TEAE: Headache ([1]; 10 mg single oral dose): 1 | Incidence of TEAE: Nausea ([1]; 10 mg single oral dose): 0 | Incidence of TEAE: Oropharyngeal pain ([1]; 10 mg single oral dose): 0 | Incidence of TEAE: Presyncope ([1]; 10 mg single oral dose): 1 | Incidence of TEAE: Pruritus ([1]; 10 mg single oral dose): 0 | Incidence of TEAE: Somnolence ([1]; 10 mg single oral dose): 1 | Incidence of TEAE: Vomiting ([1]; 10 mg single oral dose): 0 | Incidence of TEAE: Dizziness ([1]; 25 mg single oral dose): 0 | Incidence of TEAE: Dizziness postural ([1]; 25 mg single oral dose): 0 | Incidence of TEAE: Fatigue ([1]; 25 mg single oral dose): 2 | Incidence of TEAE: Headache ([1]; 25 mg single oral dose): 0 | Incidence of TEAE: Nausea ([1]; 25 mg single oral dose): 0 | Incidence of TEAE: Oropharyngeal pain ([1]; 25 mg single oral dose): 0 | Incidence of TEAE: Presyncope ([1]; 25 mg single oral dose): 1 | Incidence of TEAE: Pruritus ([1]; 25 mg single oral dose): 0 | Incidence of TEAE: Somnolence ([1]; 25 mg single oral dose): 0 | Incidence of TEAE: Vomiting ([1]; 25 mg single oral dose): 0 | Incidence of TEAE: Dizziness ([1]; 50 mg single oral dose): 0 | Incidence of TEAE: Dizziness postural ([1]; 50 mg single oral dose): 0 | Incidence of TEAE: Fatigue ([1]; 50 mg single oral dose): 0 | Incidence of TEAE: Headache ([1]; 50 mg single oral dose): 2 | Incidence of TEAE: Nausea ([1]; 50 mg single oral dose): 1 | Incidence of TEAE: Oropharyngeal pain ([1]; 50 mg single oral dose): 0 | Incidence of TEAE: Presyncope ([1]; 50 mg single oral dose): 1 | Incidence of TEAE: Pruritus ([1]; 50 mg single oral dose): 0 | Incidence of TEAE: Somnolence ([1]; 50 mg single oral dose): 2 | Incidence of TEAE: Vomiting ([1]; 50 mg single oral dose): 0 | Incidence of TEAE: Dizziness ([1]; 75 mg single oral dose): 0 | Incidence of TEAE: Dizziness postural ([1]; 75 mg single oral dose): 0 | Incidence of TEAE: Fatigue ([1]; 75 mg single oral dose): 0 | Incidence of TEAE: Headache ([1]; 75 mg single oral dose): 3 | Incidence of TEAE: Nausea ([1]; 75 mg single oral dose): 3 | Incidence of TEAE: Oropharyngeal pain ([1]; 75 mg single oral dose): 0 | Incidence of TEAE: Presyncope ([1]; 75 mg single oral dose): 3 | Incidence of TEAE: Pruritus ([1]; 75 mg single oral dose): 0 | Incidence of TEAE: Somnolence ([1]; 75 mg single oral dose): 1 | Incidence of TEAE: Vomiting ([1]; 75 mg single oral dose): 2 | Incidence of TEAE: Dizziness ([1]; 100 mg single oral dose): 0 | Incidence of TEAE: Dizziness postural ([1]; 100 mg single oral dose): 2 | Incidence of TEAE: Fatigue ([1]; 100 mg single oral dose): 0 | Incidence of TEAE: Headache ([1]; 100 mg single oral dose): 3 | Incidence of TEAE: Nausea ([1]; 100 mg single oral dose): 3 | Incidence of TEAE: Oropharyngeal pain ([1]; 100 mg single oral dose): 0 | Incidence of TEAE: Presyncope ([1]; 100 mg single oral dose): 1 | Incidence of TEAE: Pruritus ([1]; 100 mg single oral dose): 0 | Incidence of TEAE: Somnolence ([1]; 100 mg single oral dose): 2 | Incidence of TEAE: Vomiting ([1]; 100 mg single oral dose): 1 | Incidence of TEAE: Dizziness ([1]; 125 mg single oral dose): 1 | Incidence of TEAE: Dizziness postural ([1]; 125 mg single oral dose): 0 | Incidence of TEAE: Fatigue ([1]; 125 mg single oral dose): 0 | Incidence of TEAE: Headache ([1]; 125 mg single oral dose): 2 | Incidence of TEAE: Nausea ([1]; 125 mg single oral dose): 2 | Incidence of TEAE: Oropharyngeal pain ([1]; 125 mg single oral dose): 0 | Incidence of TEAE: Presyncope ([1]; 125 mg single oral dose): 0 | Incidence of TEAE: Pruritus ([1]; 125 mg single oral dose): 1 | Incidence of TEAE: Somnolence ([1]; 125 mg single oral dose): 0 | Incidence of TEAE: Vomiting ([1]; 125 mg single oral dose): 0 | Incidence of TEAE: Dizziness ([1]; 150 mg single oral dose): 1 | Incidence of TEAE: Dizziness postural ([1]; 150 mg single oral dose): 0 | Incidence of TEAE: Fatigue ([1]; 150 mg single oral dose): 1 | Incidence of TEAE: Headache ([1]; 150 mg single oral dose): 2 | Incidence of TEAE: Nausea ([1]; 150 mg single oral dose): 5 | Incidence of TEAE: Oropharyngeal pain ([1]; 150 mg single oral dose): 0 | Incidence of TEAE: Presyncope ([1]; 150 mg single oral dose): 3 | Incidence of TEAE: Pruritus ([1]; 150 mg single oral dose): 0 | Incidence of TEAE: Somnolence ([1]; 150 mg single oral dose): 1 | Incidence of TEAE: Vomiting ([1]; 150 mg single oral dose): 1 | Incidence of TEAE: Dizziness ([1]; 175 mg single oral dose): 0 | Incidence of TEAE: Dizziness postural ([1]; 175 mg single oral dose): 0 | Incidence of TEAE: Fatigue ([1]; 175 mg single oral dose): 0 | Incidence of TEAE: Headache ([1]; 175 mg single oral dose): 0 | Incidence of TEAE: Nausea ([1]; 175 mg single oral dose): 5 | Incidence of TEAE: Oropharyngeal pain ([1]; 175 mg single oral dose): 0 | Incidence of TEAE: Presyncope ([1]; 175 mg single oral dose): 4 | Incidence of TEAE: Pruritus ([1]; 175 mg single oral dose): 0 | Incidence of TEAE: Somnolence ([1]; 175 mg single oral dose): 1 | Incidence of TEAE: Vomiting ([1]; 175 mg single oral dose): 0 | Incidence of TEAE: Dizziness ([1]; 200 mg single oral dose): 2 | Incidence of TEAE: Dizziness postural ([1]; 200 mg single oral dose): 0 | Incidence of TEAE: Fatigue ([1]; 200 mg single oral dose): 1 | Incidence of TEAE: Headache ([1]; 200 mg single oral dose): 3 | Incidence of TEAE: Nausea ([1]; 200 mg single oral dose): 3 | Incidence of TEAE: Oropharyngeal pain ([1]; 200 mg single oral dose): 0 | Incidence of TEAE: Presyncope ([1]; 200 mg single oral dose): 1 | Incidence of TEAE: Pruritus ([1]; 200 mg single oral dose): 2 | Incidence of TEAE: Somnolence ([1]; 200 mg single oral dose): 1 | Incidence of TEAE: Vomiting ([1]; 200 mg single oral dose): 0 | Subjects reporting TEAEs ([1]; all ALKS 7119 doses, 51 of 80 subjects (placebo 40%)): 64% | VAS Bond and Lader “calmness”, LSM CFB ([2]; 3 mg single oral dose): 6.65 mm | VAS Bond and Lader “mood”, LSM CFB ([2]; 3 mg single oral dose): 6.17 mm | VAS Bond and Lader “subjective alertness”, LSM CFB ([2]; 3 mg single oral dose): 1.64 mm | VAS Bond and Lader “calmness”, LSM CFB ([2]; 10 mg single oral dose): −0.31 mm | VAS Bond and Lader “mood”, LSM CFB ([2]; 10 mg single oral dose): −0.04 mm | VAS Bond and Lader “subjective alertness”, LSM CFB ([2]; 10 mg single oral dose): 0.03 mm | VAS Bond and Lader “calmness”, LSM CFB ([2]; 25 mg single oral dose): −0.57 mm | VAS Bond and Lader “mood”, LSM CFB ([2]; 25 mg single oral dose): −0.14 mm | VAS Bond and Lader “subjective alertness”, LSM CFB ([2]; 25 mg single oral dose): 0.26 mm | VAS Bond and Lader “calmness”, LSM CFB ([2]; 50 mg single oral dose): 3.6 mm | VAS Bond and Lader “mood”, LSM CFB ([2]; 50 mg single oral dose): 4.47 mm | VAS Bond and Lader “subjective alertness”, LSM CFB ([2]; 50 mg single oral dose): 0.96 mm | VAS Bond and Lader “calmness”, LSM CFB ([2]; 75 mg single oral dose): 0.26 mm | VAS Bond and Lader “mood”, LSM CFB ([2]; 75 mg single oral dose): −0.82 mm | VAS Bond and Lader “subjective alertness”, LSM CFB ([2]; 75 mg single oral dose): −1.02 mm | VAS Bond and Lader “calmness”, LSM CFB ([2]; 100 mg single oral dose): 0.58 mm | VAS Bond and Lader “mood”, LSM CFB ([2]; 100 mg single oral dose): 0.56 mm | VAS Bond and Lader “subjective alertness”, LSM CFB ([2]; 100 mg single oral dose): 0.57 mm | VAS Bond and Lader “calmness”, LSM CFB ([2]; 125 mg single oral dose): 0.46 mm | VAS Bond and Lader “mood”, LSM CFB ([2]; 125 mg single oral dose): 1.63 mm | VAS Bond and Lader “subjective alertness”, LSM CFB ([2]; 125 mg single oral dose): −0.56 mm | VAS Bond and Lader “calmness”, LSM CFB ([2]; 150 mg single oral dose): 2.59 mm | VAS Bond and Lader “mood”, LSM CFB ([2]; 150 mg single oral dose): 3.35 mm | VAS Bond and Lader “subjective alertness”, LSM CFB ([2]; 150 mg single oral dose): 1.94 mm | VAS Bond and Lader “calmness”, LSM CFB ([2]; 175 mg single oral dose): 0.08 mm | VAS Bond and Lader “mood”, LSM CFB ([2]; 175 mg single oral dose): 0.11 mm | VAS Bond and Lader “subjective alertness”, LSM CFB ([2]; 175 mg single oral dose): −1.17 mm | VAS Bond and Lader “calmness”, LSM CFB ([2]; 200 mg single oral dose): 0.68 mm | VAS Bond and Lader “mood”, LSM CFB ([2]; 200 mg single oral dose): 0.51 mm | VAS Bond and Lader “subjective alertness”, LSM CFB ([2]; 200 mg single oral dose): 0.09 mm | Affinity for μ receptor lower than for SERT [3]: 17 fold | Ki ([3]; read-out: Ki, μ receptor, preclinical in vitro panel): 600 nM | Effect on dopamine release induced by NMDA infusion in the striatum [4]: completely blocked dopamine release | Body sway, LSM CFB ([5]; 3 mg single oral dose): −0.14 LOG mm | Body sway, LSM CFB ([5]; 10 mg single oral dose): 0.16 LOG mm | Body sway, LSM CFB ([5]; 25 mg single oral dose): −0.03 LOG mm | Body sway, LSM CFB ([5]; 50 mg single oral dose): 0.12 LOG mm | Body sway, LSM CFB ([5]; 75 mg single oral dose): −0.06 LOG mm | Body sway, LSM CFB ([5]; 100 mg single oral dose): 0.08 LOG mm | Affinity for sigma non-opioid intracellular receptor 1 lower than for SERT [6]: 900 fold
